Data published in ChEMBL document CHEMBL4673284, “Syntheses and anti-HIV and human cluster of differentiation 4 (CD4) down-modulating potencies of pyridine-fused cyclotriazadisulfonamide (CADA) compounds” (Bioorg Med Chem, 2020).
pIC50: −log10 of the molar value.

How the values were obtained:
[1] = tested on: Human immunodeficiency virus 1; test: Antiviral activity against HIV-1 NL4-3 infected in human MT-4 cells assessed as inhibition of viral replication by measuring inhibition of cell viability preincubated with cells for 15 mins followed by viral infection and measured after 4 days by MTS/PES assay; format: functional, organism-based; conditions: Human immunodeficiency virus 1, NL4-3, MT4
Summary of the method: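 HIV-1 NL4.3 (30 pg/well) was then added at 37 °C. After 4 days, viability was read by MTS/PES (absorbance 490 and 700 nm) and the IC50 for viral replication was calculated. Mean ± SD, n = 2 or 3.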

[2] = Thermodynamic solubility of the compound in aqueous PBS buffer at pH 7.4 incubated for 72 hrs by shake flask method based UV-Vis absorption spectroscopy; format: physicochemical; conditions: read-out: Therm_solubility
Summary of the method: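 Shake-flask method: 3–5 mg compound in 5 mL PBS pH 7.4 was agitated 72 h, with excess solid checked at 24 and 48 h. The solution was then filtered and the filtrate quantified by UV-Vis standard addition with Beer–Lambert. ε came from five-concentration methanol calibrations at λmax, fitted by linear least squares.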

[3] = molecular target: T-cell surface glycoprotein CD4 (Homo sapiens, UniProt P01730); test: Binding affinity to signal peptide of human CD4-YFP expressed in CHO-K1 cells assessed down-modulation of CD4 surface expression incubated for 24 hrs by flow cytometry; format: cell-based
Summary of the method: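 CHO cells stably expressing human CD4 C-terminally fused to YFP were exposed 24 h at 37 °C to 1:5 serial dilutions, washed, fixed in 1% formaldehyde and analysed by flow cytometry (488 nm laser). YFP MFI, minus non-transfected background, was expressed as % of untreated controls. IC50 is the concentration giving 50% down-modulation. Mean ± SD, n = 3.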

[4] = tested on: MT4; test: Cytotoxicity against human MT-4 cells assessed as inhibition of cell viability incubated for 48 hrs by MTS/PES assay; format: cell-based; conditions: mt4, 48 h
Summary of the method: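 Cytotoxicity: 10^4 MT-4 cells/well in DMEM with 10% FBS and 10 mM HEPES were exposed to compounds 48 h at 37 °C. CC50 was derived from the drop in viability measured by MTS/PES.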

[5] = tested on: CD4 (surface expression down-modulation); test: Therapeutic index, ratio of CC50 for human MT-4 cells to IC50 for human CD4-YFP expressed in CHO-K1 cells assessed down-modulation of CD4 surface expression incubated for 24 hrs by flow cytometry; format: toxicity, cell-based; conditions: read-out: Ratio CC50/IC50
[6] = Kinetic solubility of the compound in aqueous PBS buffer at H 7.4/2.5% DMSO incubated for 1 hr by nephelometry; format: physicochemical; conditions: aqueous PBS buffer with 2.5% DMSO, pH 7.4, read-out: Kinetic_solubility
Summary of the method: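 Compound from a 20 mM DMSO stock was diluted into PBS pH 7.4 at a constant 2.5% DMSO, then two-fold serially diluted in quadruplicate, with extra intermediate concentrations. Plates were shaken 2 min, held 1 h at 37 °C and shaken 3 min before nephelometry. Blank-subtracted scattering onset defined kinetic solubility.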

| Structure (SMILES) | pIC50 [1] | solubility thermodynamic at 72 h [2] | pIC50 [3] | CC50 [4] | selectivity ratio at 24 h [5] | solubility kinetic at 1 h [6] |
| --- | --- | --- | --- | --- | --- | --- |
| Br.C=C1CN(S(=O)(=O)c2ccc(C)cc2)CCc2cc(O)cc(n2)CCN(S(=O)(=O)c2ccc(C)cc2)C1 | < 4.30 | 27 µM | 5.03 | > 100 µM | – | – |
| C=C1CN(S(=O)(=O)c2ccc(C)cc2)CCc2cc(CC(C)C)cc(n2)CCN(S(=O)(=O)c2ccc(C)cc2)C1.Cl | 5.64 | 29 µM | 6.18 | 87.9 µM | > 100 | – |
| C=C1CN(S(=O)(=O)c2ccc(C)cc2)CCc2cc(CC)cc(n2)CCN(S(=O)(=O)c2ccc(C)cc2)C1 | 5.47 | – | 6.07 | > 100 µM | – | – |
| C=C1CN(S(=O)(=O)c2ccc(C)cc2)CCCN(Cc2ccccc2)CCCN(S(=O)(=O)c2ccc(C)cc2)C1.Cl [CYCLOTRIAZADISULFONAMIDE HYDROCHLORIDE] | 5.77 | 11 µM | 6.48 | > 100 µM | – | 43 µM |
| C=C1CN(S(=O)(=O)c2ccc(C)cc2)CCc2cc(OCC3CCCCC3)cc(n2)CCN(S(=O)(=O)c2ccc(C)cc2)C1.Cl | 6.03 | – | 6.89 | > 100 µM | – | 65 µM |
| C=C1CN(S(=O)(=O)c2ccc(C)cc2)CCc2cc(-c3ccccc3)cc(n2)CCN(S(=O)(=O)c2ccc(C)cc2)C1.Cl | 5.61 | – | 6.13 | > 100 µM | – | 61 µM |
| C=C1CN(S(=O)(=O)c2ccc(C)cc2)CCc2cc(OC)cc(n2)CCN(S(=O)(=O)c2ccc(C)cc2)C1.Cl | 4.90 | 28 µM | 5.73 | > 100 µM | – | 64 µM |
| C=C1CN(S(=O)(=O)c2ccc(N(C)C)cc2)CCc2cc(CC)cc(n2)CCN(S(=O)(=O)c2ccc(N(C)C)cc2)C1 | 5.96 | – | 6.66 | > 100 µM | – | – |
| C=C1CN(S(=O)(=O)c2ccc(C)cc2)CCc2cc(OCc3ccccc3)cc(n2)CCN(S(=O)(=O)c2ccc(C)cc2)C1 | 5.66 | – | 6.38 | > 100 µM | – | – |
| C=C1CN(S(=O)(=O)c2ccc(C)cc2)CCc2cc(OCC)cc(n2)CCN(S(=O)(=O)c2ccc(C)cc2)C1.Cl | 4.98 | – | 5.82 | > 100 µM | – | 54 µM |
| C=C1CN(S(=O)(=O)c2ccc(C)cc2)CCc2cc(CCC)cc(n2)CCN(S(=O)(=O)c2ccc(C)cc2)C1.Cl | 5.55 | 18 µM | 6.08 | > 100 µM | – | – |
| C=C1CN(S(=O)(=O)c2ccc(C)cc2)CCc2cc(CCCC)cc(n2)CCN(S(=O)(=O)c2ccc(C)cc2)C1 | 5.62 | – | 6.27 | 65.8 µM | > 100 | – |
| C=C1CN(S(=O)(=O)c2ccc(C)cc2)CCc2cc(C)cc(n2)CCN(S(=O)(=O)c2ccc(C)cc2)C1 | < 4.30 | – | 5.78 | > 100 µM | – | – |
| C=C1CN(S(=O)(=O)c2ccc(C)cc2)CCc2cccc(n2)CCN(S(=O)(=O)c2ccc(C)cc2)C1 | < 4.30 | – | 5.55 | > 100 µM | – | – |
| C=C1CN(S(=O)(=O)c2ccc(C)cc2)CCc2cc(C(C)(C)C)cc(n2)CCN(S(=O)(=O)c2ccc(C)cc2)C1.Cl | 5.57 | 20 µM | 6.02 | > 100 µM | – | – |
